Reference: ChEMBL document CHEMBL1153567, “Synthesis of novel pyrazole derivatives and evaluation of their antidepressant and anticonvulsant activities” (2009)
Calls of active or inactive are those of the source. The rule behind the calls is not given here.

Tests used:
[1] = tested on: Mus musculus; test: Antidepressant activity in Swiss-Webster mouse assessed as reduction in duration of immobility time at 10 mg/kg, ip by tail suspension behavioral despair test; format: functional; set-up: scale not given: the % may be the effect or the level left; details: route intraperitoneal
In short: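 Tail suspension test in mice (n = 6/group; 22 ± 3 °C, 60 ± 5% humidity, 12 h light cycle, acclimated ≥2 days). Doses given ip in 0.5% w/v CMC at 0.5 mL/100 g; controls received CMC, imipramine 10 mg kg⁻¹ ip as reference. After 1 h, mice hung by tape 1 cm from the tail tip, 80 cm above the floor. Passive, motionless immobility timed over 6 min; mean ± S.E.M. and % change from control.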

[2] = tested on: Mus musculus; test: Antidepressant activity in Swiss-Webster mouse assessed as reduction in duration of immobility time at 10 mg/kg, ip by tail suspension behavioral despair test relative to imipramine; format: functional; set-up: scale not given: the % may be the effect or the level left; details: route intraperitoneal
[3] = tested on: Mus musculus; test: Anticonvulsant activity in Swiss-Webster mouse assessed as protection against PTZ-induced clonic seizures at 20 mg/kg, ip administered 1 hr before PTZ; format: functional; details: route intraperitoneal
In short: (§1)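 Mice (n = 6/group), kept at 22 ± 3 °C, 60 ± 5% humidity, 12 h light/dark cycle, acclimated ≥2 days, free food and water. Agents given ip in 0.5% w/v CMC in water at 0.5 mL/100 g. After 1 h, PTZ 100 mg kg⁻¹ ip (0.5% solution). Observed 30 min; no clonic spasm episode lasting ≥5 s counted as protection. % protection = (control − treated convulsions)/control × 100.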

[4] = tested on: Mus musculus; test: Anticonvulsant activity in Swiss-Webster mouse assessed as protection against PTZ-induced clonic seizures at 30 mg/kg, ip administered 1 hr before PTZ; format: functional, organism-based; set-up: dose 30 mg/kg; in short: as §1
[5] = tested on: Mus musculus; test: Anticonvulsant activity in Swiss-Webster mouse assessed as protection against PTZ-induced clonic seizures at 20 mg/kg, ip administered 1 hr before PTZ

Row | Structure (SMILES) | Activity [1] [%] | Activity [2] [%] | Activity [3] [%] | Activity [4] | Activity [5]
1 | O=C(NNC(=O)c1cc2ccccc2[nH]1)c1cc2ccccc2[nH]1 | 17.8 | – | – | – | –
2 | N#CC1=C(N)N(C(=O)c2ccccc2)NC1(C#N)C#N | 9.37 | – | – | – | –
3 | CCOC(=O)c1[nH]n(C(=O)c2ccccc2)c(=O)c1C#N | 24.41 | 71.8 | 74.5 | Active | –
4 | O=C(NNC(=O)c1cccs1)c1cccs1 | 72.22 | – | – | – | –
5 | CCOC(=O)c1[nH]n(C(=O)c2cc3ccccc3[nH]2)c(=O)c1C#N | 30.54 | 78.1 | 74 | Active | –
6 | CN(C)CCCN1c2ccccc2CCc2ccccc21 [IMIPRAMINE] | 45.75 | – | – | – | –
7 | O=C(NNC(=O)c1ccccn1)c1ccccn1 | 32.39 | 80.2 | – | – | –
8 | CCOC(=O)c1[nH]n(C(=O)c2cccs2)c(=O)c1C#N | 18.33 | 66.4 | 78.7 | Active | –
9 | O=C(NNC(=O)c1ccccc1)c1ccccc1 | 71.96 | – | 65.1 | – | –
10 | CCOC(=O)c1[nH]n(C(=O)c2ccccn2)c(=O)c1C#N | 36.99 | 86.1 | 53.7 | – | –
11 | N#CC1=C(N)N(C(=O)c2cccs2)NC1(C#N)C#N | 10.6 | – | 56.8 | – | –
12 | O=C1NC(=O)C(c2ccccc2)(c2ccccc2)N1 | – | – | – | – | Active
13 | N#CC1=C(N)N(C(=O)c2cc3ccccc3[nH]2)NC1(C#N)C#N | 17.67 | – | – | – | –
14 | N#CC1=C(N)N(C(=O)c2ccccn2)NC1(C#N)C#N | 38.76 | 88.6 | – | – | –
